Calls of active or inactive are those of the source. No cut-off for these calls is given here.
Legend:
[1] = Antitumor activity against mouse BA/F3 cells expressing BCR-ABL T315I mutant allografted in SCID mouse assessed as increase in median survival at 20 mg/kg/day, po qd for 10 days; type: functional, BaF3
Outline: (§1)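 Ba/F3 Bcr-Abl T315I cells stably carrying firefly luciferase, in saline, were injected i.v. into SCID nude mice (2 × 10^6 cells/0.1 mL). Imaging began 5−7 days later: i.p. D-luciferin, halothane anaesthesia, images after 5 min. Mice were randomised by signal and dosed by oral gavage once daily for 10 days (5, 10, 20 mg/kg/day; imatinib 100 mg/kg; vehicle). Luminescence was quantified; survival by Kaplan−Meier with log-rank test.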

[2] = Antitumor activity against mouse BA/F3 cells expressing BCR-ABL T315I mutant allografted in SCID mouse assessed as increase in median survival at 10 mg/kg/day, po qd for 10 days; type: functional, BaF3; outline: as §1
[3] = Antitumor activity against mouse BA/F3 cells expressing BCR-ABL T315I mutant allografted in SCID mouse assessed as increase in median survival at 5 mg/kg/day, po qd for 10 days; type: functional, BaF3; outline: as §1
[4] = system: BaF3; experiment: Antitumor activity against mouse BA/F3 cells expressing BCR-ABL T315I mutant allografted in SCID mouse assessed as increased survival at 1 to 20 mg/kg/day, po qd for 10 days; type: functional, organism-based
[5] = system: BaF3; experiment: Antitumor activity against mouse BA/F3 cells expressing BCR-ABL T315I mutant allografted in SCID mouse assessed as complete suppression of cell proliferation at 20 mg/kg/day, po qd for 10 days; type: functional, organism-based; outline: as §1
[6] = system: BaF3; experiment: Antitumor activity against mouse BA/F3 cells expressing BCR-ABL T315I mutant allografted in SCID mouse assessed as suppression of cell proliferation at 5 to 20 mg/kg/day, po qd for 10 days relative to untreated vehicle; type: functional, organism-based; outline: as §1
[7] = system: BaF3; experiment: Antitumor activity against mouse BA/F3 cells expressing BCR-ABL F317L mutant allografted in po dosed SCID mouse assessed as reduction of hepatosplenomegaly administered qd for 14 days; type: functional, organism-based
[8] = system: BaF3; experiment: Antitumor activity against mouse BA/F3 cells expressing BCR-ABL T315I mutant allografted in po dosed SCID mouse assessed as reduction of hepatosplenomegaly administered qd for 14 days; type: functional, organism-based
[9] = system: K562; experiment: Antitumor activity against human K562 cells xenografted in mouse assessed as inhibition of tumor growth at 1 mg/kg, po qd for 14 days; type: functional; details: K562, 336 h, read-out: TGI
Outline: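 K562 cells in normal saline (2.5 × 10^7 cells/mL, 0.2 mL) injected subcutaneously into right flank; mice randomized when mean tumor volume reached 100−200 mm3. Dosing once daily by oral gavage for 14 consecutive days in 1% DMSO, 22.5% Cremophor, 7.5% ethanol, 69% saline. Tumor volume (L × W2/2) and body weight every 2 days; n = 10/group; unpaired Student's t test vs vehicle.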

[10] = system: K562; experiment: Antitumor activity against human K562 cells xenografted in mouse assessed as reduction in tumor size at 2 to 10 mg/kg, po qd for 2 days; type: functional, organism-based
[11] = system: K562; experiment: Antitumor activity against human K562 cells xenografted in po dosed mouse assessed as inhibition of tumor growth administered qd for 14 days; type: functional, organism-based
Outline: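 K562 cells suspended in normal saline (2.5 × 10^7 cells/mL), 0.2 mL injected subcutaneously into the right flank. Mice were randomised once mean tumour volume reached 100−200 mm3. Oral gavage once daily for 14 days, in 1% DMSO/22.5% Cremophor/7.5% ethanol/69% saline. Tumour volume (L × W²/2) and body weight taken every 2 days; recurrence followed 20 days after dosing stopped. n = 10/group; unpaired t test versus vehicle.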

[12] = AUC (0 to t) in rat at 25 mg/kg, po; type: ADME, organism-based; design: dose 25 mg/kg, route oral; details: plasma
Outline: (§2)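 Bismesylate salt given to rats as a single iv dose of 5 mg/kg or a single oral dose of 25 mg/kg. Plasma drug levels were followed over time to derive the PK parameters. The 12 h and 24 h plasma levels come from the oral 25 mg/kg dose.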

[13] = Mean residence time in rat at 5 mg/kg, iv; type: ADME, organism-based; design: dose 5 mg/kg, route intravenous; details: in vivo; outline: as §2
[14] = system: Caco-2; experiment: Efflux ratio of permeability from […] in human Caco2 cells; type: ADME, cell-based
[15] = biological target: Cytochrome P450 2C9 (Homo sapiens, UniProt P11712); experiment: Inhibition of human recombinant CYP2C9 after 30 mins; type: ADME
Sequence of Cytochrome P450 2C9 (P11712 whole entry): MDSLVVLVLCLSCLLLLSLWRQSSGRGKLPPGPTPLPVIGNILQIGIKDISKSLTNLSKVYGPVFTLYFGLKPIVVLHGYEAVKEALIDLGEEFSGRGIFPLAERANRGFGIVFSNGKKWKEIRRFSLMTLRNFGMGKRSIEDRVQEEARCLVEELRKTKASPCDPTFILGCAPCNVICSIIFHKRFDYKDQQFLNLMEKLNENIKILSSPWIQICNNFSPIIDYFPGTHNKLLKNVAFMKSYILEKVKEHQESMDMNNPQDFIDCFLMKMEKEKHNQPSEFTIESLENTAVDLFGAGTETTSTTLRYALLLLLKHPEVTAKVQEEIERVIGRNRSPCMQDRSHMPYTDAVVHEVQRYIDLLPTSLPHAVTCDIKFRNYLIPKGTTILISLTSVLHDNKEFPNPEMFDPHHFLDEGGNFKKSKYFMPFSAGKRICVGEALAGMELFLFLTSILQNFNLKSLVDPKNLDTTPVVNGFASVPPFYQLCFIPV

[16] = biological target: Cytochrome P450 2E1 (Homo sapiens, UniProt P05181); experiment: Inhibition of human recombinant CYP2E1 at 30 uM after 30 mins; type: ADME; details: recombinant enzyme, 0.5 h
Sequence of Cytochrome P450 2E1 (P05181 whole entry): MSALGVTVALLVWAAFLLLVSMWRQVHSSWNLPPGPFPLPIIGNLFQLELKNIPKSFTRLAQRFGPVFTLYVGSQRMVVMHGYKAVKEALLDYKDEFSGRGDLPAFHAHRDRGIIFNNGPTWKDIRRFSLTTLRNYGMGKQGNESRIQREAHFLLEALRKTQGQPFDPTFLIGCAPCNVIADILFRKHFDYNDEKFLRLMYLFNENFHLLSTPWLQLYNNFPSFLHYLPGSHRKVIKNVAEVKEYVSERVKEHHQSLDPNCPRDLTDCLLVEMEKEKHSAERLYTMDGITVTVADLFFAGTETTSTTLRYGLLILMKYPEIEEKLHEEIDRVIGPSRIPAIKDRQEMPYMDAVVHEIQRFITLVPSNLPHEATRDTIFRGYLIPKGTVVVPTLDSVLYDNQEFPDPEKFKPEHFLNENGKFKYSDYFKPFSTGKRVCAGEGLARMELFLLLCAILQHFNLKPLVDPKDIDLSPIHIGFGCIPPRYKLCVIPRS

[17] = Cytotoxicity against mouse BA/F3 cells expressing BCR-ABL F486S mutant assessed as growth inhibition after 72 hrs by CCK-8 assay; details: BaF3, 72 h
[18] = Cytotoxicity against mouse BA/F3 cells expressing BCR-ABL E359V mutant assessed as growth inhibition after 72 hrs by CCK-8 assay; details: BaF3, 72 h
[19] = Cytotoxicity against mouse BA/F3 cells expressing BCR-ABL M351T mutant assessed as growth inhibition after 72 hrs by CCK-8 assay; details: BaF3, 72 h
[20] = Cytotoxicity against mouse BA/F3 cells expressing BCR-ABL F317L mutant assessed as growth inhibition after 72 hrs by CCK-8 assay; details: BaF3, 72 h
[21] = Cytotoxicity against mouse BA/F3 cells expressing BCR-ABL E255V mutant assessed as growth inhibition after 72 hrs by CCK-8 assay; details: BaF3, 72 h
[22] = biological target: Tyrosine-protein kinase receptor Tie-1 (Homo sapiens) (UniProt P35590); experiment: Binding affinity to TIE1 (unknown origin) at 10 nM after 2 hrs by FRET assay
Sequence of Tyrosine-protein kinase receptor Tie-1 (Homo sapiens) (P35590 whole entry): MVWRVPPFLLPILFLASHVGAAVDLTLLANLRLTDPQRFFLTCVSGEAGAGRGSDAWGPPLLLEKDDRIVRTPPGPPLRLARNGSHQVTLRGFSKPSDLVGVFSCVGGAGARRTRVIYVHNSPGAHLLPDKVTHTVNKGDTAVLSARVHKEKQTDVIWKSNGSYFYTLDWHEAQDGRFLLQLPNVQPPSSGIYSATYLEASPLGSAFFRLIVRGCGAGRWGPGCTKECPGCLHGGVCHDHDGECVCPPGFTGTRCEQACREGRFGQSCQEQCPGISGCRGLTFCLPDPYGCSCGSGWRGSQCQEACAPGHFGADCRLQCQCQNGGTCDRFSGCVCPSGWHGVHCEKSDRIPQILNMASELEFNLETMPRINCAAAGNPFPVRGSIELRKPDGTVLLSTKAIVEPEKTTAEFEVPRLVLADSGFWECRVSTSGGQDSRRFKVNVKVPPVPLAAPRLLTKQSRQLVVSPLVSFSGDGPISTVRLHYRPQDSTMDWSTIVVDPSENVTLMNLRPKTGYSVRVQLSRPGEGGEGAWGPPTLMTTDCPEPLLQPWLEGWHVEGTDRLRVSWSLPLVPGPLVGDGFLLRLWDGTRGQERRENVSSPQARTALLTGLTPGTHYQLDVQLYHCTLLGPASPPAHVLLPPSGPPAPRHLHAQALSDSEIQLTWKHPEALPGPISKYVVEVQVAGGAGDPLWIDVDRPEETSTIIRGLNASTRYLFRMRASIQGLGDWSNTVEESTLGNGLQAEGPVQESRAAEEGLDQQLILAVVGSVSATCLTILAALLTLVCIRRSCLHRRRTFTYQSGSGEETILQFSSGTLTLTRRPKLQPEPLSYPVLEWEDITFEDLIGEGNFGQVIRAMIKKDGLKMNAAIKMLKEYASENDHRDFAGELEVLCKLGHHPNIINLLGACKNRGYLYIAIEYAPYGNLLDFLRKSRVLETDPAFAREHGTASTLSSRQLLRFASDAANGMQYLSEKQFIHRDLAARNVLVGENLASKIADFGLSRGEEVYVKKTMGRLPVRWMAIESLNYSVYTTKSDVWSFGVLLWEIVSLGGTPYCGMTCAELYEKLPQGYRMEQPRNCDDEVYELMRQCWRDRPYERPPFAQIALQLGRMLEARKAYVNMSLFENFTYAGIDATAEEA

[23] = biological target: Mast/stem cell growth factor receptor Kit (Homo sapiens) (UniProt P10721); experiment: Binding affinity to KIT (unknown origin) at 10 nM after 2 hrs by FRET assay
Sequence of Mast/stem cell growth factor receptor Kit (Homo sapiens) (P10721 whole entry): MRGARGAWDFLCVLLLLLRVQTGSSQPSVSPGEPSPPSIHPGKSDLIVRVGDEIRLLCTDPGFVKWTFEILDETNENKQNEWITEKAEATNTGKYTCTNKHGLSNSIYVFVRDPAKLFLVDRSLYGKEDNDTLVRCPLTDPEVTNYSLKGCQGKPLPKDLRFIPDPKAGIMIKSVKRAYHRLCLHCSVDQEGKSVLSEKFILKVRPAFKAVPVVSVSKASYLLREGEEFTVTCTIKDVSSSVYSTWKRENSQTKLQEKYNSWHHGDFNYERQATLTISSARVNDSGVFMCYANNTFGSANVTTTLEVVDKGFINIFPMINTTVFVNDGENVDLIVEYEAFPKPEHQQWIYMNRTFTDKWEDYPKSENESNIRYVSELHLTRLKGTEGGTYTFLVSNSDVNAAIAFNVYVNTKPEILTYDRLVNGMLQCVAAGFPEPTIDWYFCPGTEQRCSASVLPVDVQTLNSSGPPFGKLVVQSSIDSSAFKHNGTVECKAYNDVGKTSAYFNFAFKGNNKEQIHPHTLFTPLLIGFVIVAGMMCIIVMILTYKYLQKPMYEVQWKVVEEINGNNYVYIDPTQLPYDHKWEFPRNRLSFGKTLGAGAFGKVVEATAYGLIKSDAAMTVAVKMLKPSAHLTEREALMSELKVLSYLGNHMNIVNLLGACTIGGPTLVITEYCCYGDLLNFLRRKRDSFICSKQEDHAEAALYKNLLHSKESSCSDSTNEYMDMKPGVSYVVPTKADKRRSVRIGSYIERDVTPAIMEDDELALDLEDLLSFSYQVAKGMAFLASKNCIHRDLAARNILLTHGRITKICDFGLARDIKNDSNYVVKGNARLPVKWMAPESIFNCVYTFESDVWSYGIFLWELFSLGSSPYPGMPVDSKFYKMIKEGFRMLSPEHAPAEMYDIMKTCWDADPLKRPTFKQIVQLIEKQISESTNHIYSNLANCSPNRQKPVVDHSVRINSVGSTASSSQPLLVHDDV

[24] = biological target: Receptor-type tyrosine-protein kinase FLT3 (Homo sapiens) (UniProt P36888); experiment: Binding affinity to FLT3 (unknown origin) at 10 nM after 2 hrs by FRET assay
Sequence of Receptor-type tyrosine-protein kinase FLT3 (Homo sapiens) (P36888 whole entry): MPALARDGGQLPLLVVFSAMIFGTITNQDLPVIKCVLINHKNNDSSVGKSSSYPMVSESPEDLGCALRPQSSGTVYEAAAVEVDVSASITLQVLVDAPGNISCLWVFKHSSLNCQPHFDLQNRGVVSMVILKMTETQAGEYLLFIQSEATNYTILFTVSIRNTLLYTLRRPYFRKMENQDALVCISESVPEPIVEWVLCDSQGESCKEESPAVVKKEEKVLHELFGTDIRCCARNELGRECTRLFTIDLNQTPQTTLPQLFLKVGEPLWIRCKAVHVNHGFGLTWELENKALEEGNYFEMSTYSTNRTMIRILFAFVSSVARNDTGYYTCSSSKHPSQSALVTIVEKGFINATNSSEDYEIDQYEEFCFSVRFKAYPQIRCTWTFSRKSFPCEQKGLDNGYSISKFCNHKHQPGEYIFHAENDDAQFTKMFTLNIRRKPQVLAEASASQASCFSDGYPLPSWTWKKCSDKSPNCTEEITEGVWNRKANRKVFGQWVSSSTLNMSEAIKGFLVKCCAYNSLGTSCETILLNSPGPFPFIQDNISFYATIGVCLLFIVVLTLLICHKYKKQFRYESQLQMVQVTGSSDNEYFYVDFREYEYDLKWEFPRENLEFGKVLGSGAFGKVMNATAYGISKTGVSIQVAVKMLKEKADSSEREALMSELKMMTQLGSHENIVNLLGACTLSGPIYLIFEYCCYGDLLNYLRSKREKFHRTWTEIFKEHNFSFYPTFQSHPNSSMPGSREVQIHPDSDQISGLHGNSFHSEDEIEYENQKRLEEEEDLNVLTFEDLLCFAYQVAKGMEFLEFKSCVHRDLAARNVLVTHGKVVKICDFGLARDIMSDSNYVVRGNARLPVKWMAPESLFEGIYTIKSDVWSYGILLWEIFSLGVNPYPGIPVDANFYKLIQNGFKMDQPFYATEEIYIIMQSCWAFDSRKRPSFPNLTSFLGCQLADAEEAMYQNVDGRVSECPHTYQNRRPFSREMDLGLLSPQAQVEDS

[25] = biological target: Tyrosine-protein kinase ABL1 (Homo sapiens, UniProt P00519, T315I); experiment: Binding affinity to phosphorylated ABL1 T315I mutant (unknown origin) after 1 hr
[26] = biological target: Tyrosine-protein kinase ABL1 (Homo sapiens, UniProt P00519, F317I); experiment: Binding affinity to non phosphorylated ABL1 F317I mutant (unknown origin) after 1 hr
[27] = biological target: T1, Tyrosine-protein kinase ABL1 (Homo sapiens, UniProt P00519); experiment: Binding affinity to phosphorylated wild type ABL1 (unknown origin) after 1 hr
[28] = biological target: T1, Tyrosine-protein kinase ABL1; experiment: Binding affinity to non phosphorylated wild type ABL1 (unknown origin) after 1 hr
[29] = Cytotoxicity against mouse BA/F3 cells assessed as growth inhibition after 72 hrs by CCK-8 assay; details: BaF3, 72 h
[30] = cells; details: Mus musculus, BaF3, 72 h

## Cc1ccc(C(=O)Nc2ccc(CN3CCN(C)CC3)c(C(F)(F)F)c2)cc1C#Cc1cnc2[nH]ncc2c1 [OLVEREMBATINIB]
[1]
  Survival: 31.9 days
[2]
  Survival: 24.6 days
[3]
  Survival: 23.7 days
[4]
  Activity: Dose-dependent effect
[5]
  Activity: Active
[6]
  Activity: Active
[7]
  Activity: Active
[8]
  Activity: Active
[9]
  inhibition in vivo at 1 mg/kg: 68.3%
[10]
  Activity: Active
[11]
  TGI: Dose-dependent effect
[12]
  AUC(0-t): 6700 ng·h/mL
[13]
  MRT: 6.7 h
[14]
  Ratio: 0.9
[15]
  IC50: 110 nM
[16]
  inhibition (INH): Not Active
[17]
  IC50: 1 nM
[18]
  IC50: 2.3 nM
[19]
  IC50: 0.2 nM
[20]
  IC50: 2.7 nM
[21]
  IC50: 8.1 nM
[22]
  Activity: inactive
[23]
  Activity: inactive
[24]
  Activity: inactive
[25]
  Kd: 3.2 nM
[26]
  Kd: 1.8 nM
[27]
  Kd: 0.34 nM
[28]
  Kd: 0.32 nM
[29]
  IC50: 170 nM
[30]
  IC50: 6 nM
